# Measurements pooled from the literature.
# Protocols differ between the studies behind these lines.
# Observed: cell growth or viability
Compound,cell line,method,concentration,time,endpoint,value
COc1ccc(NC(=O)Nc2cccc(-c3cn(Cc4ccc(Br)cc4)nn3)c2)cc1,Huh-7,CCK-8,50 µM,72 h,viability,10.7%
O=C(Nc1ccc(Cl)cc1)Nc1ccc(-c2cn(Cc3ccc(Br)cc3)nn2)cc1,Huh-7,CCK-8,50 µM,72 h,viability,65%
COc1cc(NC(=O)c2cnn(-c3ccc([N+](=O)[O-])cc3)c2C(F)(F)F)cc(OC)c1,LX-2,MTS,50 µM,72 h,inhibition,14.1%
O=[N+]([O-])c1ccc(O)c(C=NNc2ccc(Br)cc2)c1,HEK-293T,MTT,,24 h,IC50,16.2 µM
CC(C)C[C@H](NC(=O)[C@H](Cc1ccccc1)NC(=O)c1cnccn1)B(O)O,HepG2,ATP luminescence,,48 h,EC50,7 pM
O=C(Nc1ccc(Cl)cc1)Nc1ccc(-c2cn(Cc3ccc(Cl)cc3)nn2)cc1,Huh-7,CCK-8,50 µM,72 h,viability,72.8%
COc1ccc(NC(=O)Nc2ccc(-c3cn(Cc4ccc(C)cc4)nn3)cc2)cc1,Huh-7,CCK-8,50 µM,72 h,viability,64.7%
COc1cc(NC(=O)c2cnn(-c3ccc([N+](=O)[O-])cc3)c2C(F)(F)F)cc(OC)c1OC,LX-2,MTS,50 µM,72 h,inhibition,11%
COc1ccc(NC(=O)NCc2cn(Cc3ccccc3C)nn2)cc1,Huh-7,CCK-8,50 µM,72 h,viability,86.8%
Cc1nc(Nc2ncc(C(=O)Nc3c(C)cccc3Cl)s2)cc(N2CC[C@H](O)C2)n1,Ramos,ATP luminescence,10 µM,72 h,inhibition,15%
O=C(Nc1ccc(Cl)cc1)Nc1ccc(-c2cn(Cc3cccc(Cl)c3)nn2)cc1,Huh-7,CCK-8,50 µM,48 h,viability,86.7%
O=[N+]([O-])c1cc(I)c(O)c(C=NNc2ccc(C(F)(F)F)cc2)c1,HEK-293T,MTT,,24 h,IC50,8.11 µM
O=C(Nc1ccc(-c2cn(Cc3ccc(Br)cc3)nn2)cc1)Nc1ccccc1Br,Huh-7,CCK-8,50 µM,48 h,viability,70.8%
COc1ccc(NC(=O)Nc2cccc(-c3cn(Cc4ccccc4C)nn3)c2)cc1,Huh-7,CCK-8,50 µM,72 h,viability,10.5%
